Test results reported in PMC7392083 (Journal of the American Chemical Society, 2020).
Read-outs that look alike come from different tables or passages of the source.

How the values were obtained:
[1] = biological target: T1, human intelectin-1 (hItln-1) (Homo sapiens, UniProt Q8WWA0); experiment: Biolayer interferometry; assay type: binding; conditions: for ΔΔG relative free energy of binding compared to Galf: column Galf; for ΔΔG relative free energy of binding compared to Glycerol 1-phosphate: column Glycerol 1-phosphate; for ΔΔG relative free energy of binding compared to KDO: column KDO; for ΔΔG relative free energy of binding compared to KO: column KO
T1 sequence (Q8WWA0 19-313): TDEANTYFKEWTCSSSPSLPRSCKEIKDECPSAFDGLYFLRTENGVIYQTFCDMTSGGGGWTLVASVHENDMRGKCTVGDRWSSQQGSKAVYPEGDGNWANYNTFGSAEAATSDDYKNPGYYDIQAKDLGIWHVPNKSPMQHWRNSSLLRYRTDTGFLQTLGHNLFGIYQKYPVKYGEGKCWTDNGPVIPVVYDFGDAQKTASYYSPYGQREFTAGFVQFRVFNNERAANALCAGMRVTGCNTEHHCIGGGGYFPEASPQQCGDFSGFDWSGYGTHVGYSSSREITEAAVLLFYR

[2] = biological target: T1, human intelectin-1 (hItln-1); experiment: ELISA of hItln-1 binding to immobilized BSA-conjugated monosaccharides; conditions: for Kd by ELISA: BSA-conjugated heptose sugars, single-site binding fit; for binding to hItln-1 by ELISA: saccharide conjugated in multiple copies to BSA and immobilized
Outline: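 Sugar–BSA conjugates were adsorbed in PBS (1.5 μM sugar), 1 h RT, then blocked with 5% BSA in HEPES-T for 2 h. Serially diluted Strep-hItln-1 in HEPES-T + BSA was bound 2 h RT. Detection used anti-Strep-tag HRP (1:10,000, 2 h RT), then TMB quenched with 2 M H2SO4, read at 450 nm. One-site binding fit gave Kd. Mean ± SEM, n = 2 technical replicates.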

[3] = tested on: hItln-1; conditions: cited from earlier work
[4] = ΔΔG = 0.593 (kcal/mol) ln(IC50,row/IC50,column)

Compound | ΔΔG relative free energy of binding compared to Galf [1, 4] [kcal/mol] | ΔΔG relative free energy of binding compared to Glycerol 1-phosphate [1, 4] [kcal/mol] | ΔΔG relative free energy of binding compared to KDO [1, 4] [kcal/mol] | ΔΔG relative free energy of binding compared to KO [1, 4] [kcal/mol] | Kd by ELISA [2] | binding to hItln-1 by ELISA [2] | IC50 [1] [µM] | IC50 value higher than that of allyl-KO ([1]; ratio of IC50 values) [fold] | ΔΔG relative free energy of binding compared to D,D-heptose ([1]; ΔΔG = 0.593 (kcal/mol) ln(IC50,row/IC50,column), column D,D-heptose) [kcal/mol] | binding to hItln-1 [3] | binding to hItln-1 ([3]; listed as N-acetyl neuraminic acid)
OC[C@@H](O)[C@H]1O[C@H](O)[C@@H](O)[C@@H](O)[C@@H]1O [D,D-heptose, D-glycero-α-D-manno-heptose] | 0.8 | 0.7 | 0.9 | 1.3 | could not be determined | no measurable binding | – | – | – | – | –
OC[C@@H](O)[C@@H]1O[C@@H](O)[C@H](O)[C@H]1O [Galf, β-D-galactofuranose] | – | – | 0.1 | 0.6 | – | bound | – | – | – | – | –
O=P(O)(O)OC[C@H](O)CO [Glycerol 1-phosphate, D-glycerol 1-phosphate] | 0.1 | – | 0.2 | 0.7 | – | – | – | – | – | – | –
CC(=O)N[C@H]1[C@H]([C@H](O)[C@H](O)CO)OC(O)(C(=O)O)C[C@@H]1O (stereo partly shown) [sialic acid, N-acetyl neuraminic acid] | – | – | – | – | – | – | – | – | – | not a ligand | does not bind

Second part, led by results:

ΔΔG relative free energy of binding compared to Galf [1, 4] [kcal/mol] | ΔΔG relative free energy of binding compared to Glycerol 1-phosphate [1, 4] [kcal/mol] | ΔΔG relative free energy of binding compared to KDO [1, 4] [kcal/mol] | ΔΔG relative free energy of binding compared to KO [1, 4] [kcal/mol] | Kd by ELISA [2] | binding to hItln-1 by ELISA [2] | IC50 [1] [µM] | IC50 value higher than that of allyl-KO ([1]; ratio of IC50 values) [fold] | ΔΔG relative free energy of binding compared to D,D-heptose ([1]; ΔΔG = 0.593 (kcal/mol) ln(IC50,row/IC50,column), column D,D-heptose) [kcal/mol] | Compound | binding to hItln-1 [3] | binding to hItln-1 ([3]; listed as N-acetyl neuraminic acid)
-0.6 | – | – | – | – | bound | 700 | – | – | C=CCO[C@@]1(C(=O)O)O[C@H]([C@H](O)CO)[C@H](O)[C@H](O)[C@@H]1O [KO, prop-2-en-1-yl D-glycero-alpha-D-talo-oct-2-ulopyranosidonic acid] | – | –
2.0 | 1.9 | 2.0 | 2.4 | could not be determined | no measurable binding | – | 80 | 1.2 | OC[C@H](O)[C@H]1O[C@H](O)[C@@H](O)[C@@H](O)[C@@H]1O [L,D-heptose, L-glycero-α-D-manno-heptose] | – | –
